Measurements from different studies.
Compare with care: the assays were run in different laboratories.
Cell line: MDA-MB-231

Cc1nc(Nc2ncc(C(=O)Nc3c(C)cccc3Cl)s2)cc(N2CCN(CCO)CC2)n1  IC50 (cell growth or viability, MTT; 48 h): 19.4 µM
C=CC1=C(C)c2cc3[nH]c(cc4nc(cc5[nH]c(cc1n2)c(C)c5CCC(=O)O)C(CCC(=O)O)=C4C)c(C)c3C=C  IC50 (cell growth or viability; 4 h, dark): > 100 µM
COc1cc(OC)cc([C@H]2C[C@@H](C)OC(=O)c3cc4ccccn4c32)c1 (racemic)  IC50 (cell growth or viability, resazurin; 72 h): 20.5 µM
Oc1cccc(-c2ccc3ncnc(Nc4cccc(C(F)(F)F)c4)c3c2)c1  IC50 (cell growth or viability, MTT; 24 h): 14 µM
CC(C)C(=O)Nc1ccc([N+](=O)[O-])c(C(F)(F)F)c1  IC50 (cell growth or viability, CCK-8; 48 h): > 50 µM
CCOc1ccc(-c2nc3ccccc3n2Cc2ccccc2)cc1  IC50 (cell growth or viability, MTT): 21.1 µM
COc1cccc2c1C(=O)c1c(O)c3c(c(O)c1C2=O)C[C@@](O)(C(=O)CO)C[C@@H]3O[C@H]1C[C@H](N)[C@H](O)[C@H](C)O1  IC50 (cell growth or viability, MTT): 6.75 µM
COc1cc(-c2nc(C(=O)Nc3nnc(-c4cc5ccccc5n4C)s3)cc3c2[nH]c2ccccc23)cc(OC)c1OC  IC50 (cell growth or viability, MTT; 72 h): 7.23 µM
Oc1ccccc1-c1ccc2ncnc(Nc3cccc(C(F)(F)F)c3)c2c1  IC50 (cell growth or viability, MTT; 24 h): 8.58 µM
O=C(Nc1nnc(-c2cc3ccccc3[nH]2)s1)c1cc2c([nH]c3ccccc32)c(-c2ccccc2)n1  IC50 (cell growth or viability, MTT; 72 h): 3.94 µM
Cc1ccc2nc(-c3ccc(Cl)cc3)n(Cc3ccccc3)c2c1  IC50 (cell growth or viability, MTT): 2.39 µM
O=C(Nc1nnc(-c2cc3ccccc3[nH]2)s1)c1cc2c([nH]c3ccccc32)c(-c2ccc(F)cc2)n1  IC50 (cell growth or viability, MTT; 72 h): 6.79 µM
COc1cccc2c1C(=O)c1c(O)c3c(c(O)c1C2=O)C[C@@](O)(C(=O)CO)C[C@@H]3O[C@H]1C[C@H](N)[C@H](O)[C@H](C)O1  IC50 (cell growth or viability, SRB): 0.45 µM
COc1ccc(-c2nc3ccccc3[nH]2)cc1O  IC50 (cell growth or viability, MTT; 48 h): 88.1 µM
COc1ccc(Br)cc1/C=C/C(=O)c1ccc(NC(C)=O)cc1  IC50 (cell growth or viability, MTT; 72 h): 9.5 µM
Fc1ccc(-c2nc3ccccc3n2Cc2ccccc2)cc1  IC50 (cell growth or viability, MTT): 34.6 µM
CCn1c(-c2nnc(NC(=O)c3cc4c([nH]c5ccccc54)c(-c4ccc(OC)cc4)n3)s2)cc2ccccc21  IC50 (cell growth or viability, MTT; 72 h): 9.39 µM
[Na+].[Na+].[Na+].[O]=[V]([O-])([O-])[O-]  IC50 (cell migration, inhibitor): 5.6 µM
O=C(CCl)Nc1ccc2c(Nc3cccc(C(F)(F)F)c3)ncnc2c1  IC50 (cell growth or viability, MTT; 24 h): 6.88 µM
COc1ccc(/C=C/C(=O)c2cc(Br)ccc(=O)c2O)cc1  IC50 (cell growth or viability, MTT; 48 h): 5.5 µM
FC(F)(F)c1cccc(Nc2ncnc3ccc(-c4ccsc4)cc23)c1  IC50 (cell growth or viability, MTT; 24 h): 2.96 µM
CC(=O)O[C@@]12CO[C@@H]1C[C@H](O)[C@@]1(C)C(=O)[C@H](O)C3=C(C)[C@@H](OC(=O)[C@H](O)[C@@H](NC(=O)OC(C)(C)C)c4ccccc4)C[C@@](O)([C@@H](OC(=O)c4ccccc4)[C@H]21)C3(C)C  IC50 (cell growth or viability, resazurin; 72 h): 0.02 µM
O=C1CCC2(Oc3cccc4cccc(c34)O2)c2c(O)ccc(O)c21  IC50 (cell growth or viability, resazurin; 72 h): > 25 µM
Oc1ccc(Br)cc1-c1nc2ccccc2[nH]1  IC50 (cell growth or viability, MTT; 48 h): 12.8 µM
CCc1ccc(N2NC(=O)/C(=C/c3ccc(-c4ccc(S(=O)(=O)Nc5nccs5)cc4)o3)C2=O)cc1  IC50 (cell growth or viability, MTT; 48 h): 65.2 µM
C[C@@H]1C[C@H](c2cccc(Cl)c2)c2c(cc3ccccn23)C(=O)O1 (racemic)  IC50 (cell growth or viability, resazurin; 72 h): 36 µM
CC(C)[C@H](N)c1nc2cc(-c3ccncc3F)sc2c(=O)[nH]1  IC50 (cell growth or viability, MTT): 1.19 µM
Cc1cc(NS(=O)(=O)c2ccc(NC(=O)COc3ccc(C(C)(C)c4ccccc4)cc3)cc2)nc(C)n1  IC50 (cell growth or viability, MTT; 48 h): 39 µM
FC(F)(F)c1cccc(Nc2ncnc3ccc(-c4ccc(Cl)cc4)cc23)c1  IC50 (cell growth or viability, MTT; 24 h): 11.4 µM
C[C@@H]1C[C@H](c2cccc(F)c2)c2c(cc3ccccn23)C(=O)O1 (racemic)  IC50 (cell growth or viability, resazurin; 72 h): 79.5 µM
CC(C)=CCc1c(O)c(CC=C(C)C)c2oc3c(O)ccc(O)c3c(=O)c2c1O  IC50 (cell growth or viability; 48 h): 17.1 µM
COc1cccc([C@@H]2C[C@@H](C)OC(=O)c3cc4ccccn4c32)c1 (racemic)  IC50 (cell growth or viability, resazurin; 72 h): 53 µM
O=C(C=C[c-]1cccc1)c1sccc1Br.[Fe+2].c1cc[cH-]c1  IC50 (cell growth or viability, MTT; 72 h): 6.59 µM
COc1cc([C@H]2C[C@@H](C)OC(=O)c3cc4ccccn4c32)cc(OC)c1OC (racemic)  IC50 (cell growth or viability, resazurin; 72 h): > 100 µM
FC(F)(F)c1cccc(Nc2ncnc3ccc(Nc4ccccc4)cc23)c1  IC50 (cell growth or viability, MTT; 24 h): 15.5 µM
Oc1ccccc1-c1nc2ccccc2[nH]1  IC50 (cell growth or viability, MTT; 48 h): 35.9 µM
CC(=O)OC[C@H]1O[C@@H]([S-])[C@H](OC(C)=O)[C@@H](OC(C)=O)[C@@H]1OC(C)=O.CCP(CC)CC.[Au+]  IC50 (cell growth or viability, resazurin): 1.58 µM
FC(F)(F)c1cccc(Nc2ncnc3ccc(-c4ccc5c(c4)OCO5)cc23)c1  IC50 (cell growth or viability, MTT; 24 h): 7.24 µM
CSc1ccc(-c2nc3ccc(C)cc3n2Cc2ccccc2)cc1  IC50 (cell growth or viability, MTT): 21.9 µM
COc1cc(Nc2nccc(-c3cnn4nc(OC)ccc34)n2)cc(C(F)(F)F)c1  IC50 (cell growth or viability, ATP luminescence): 1.8 µM
C=CCn1c(-c2ccc([N+](=O)[O-])cc2)nc2ccccc21  IC50 (cell growth or viability, MTT): 43.9 µM
O=C1C[C@@H](c2ccc(O)cc2)Oc2cc(O)cc(O)c21  IC50 (cell growth or viability, MTT; 48 h): 2.98 µM
COC1=C2C[C@@H](C)C[C@H](OC)[C@H](O)[C@@H](C)/C=C(\C)[C@H](OC(N)=O)[C@@H](OC)/C=C\C=C(/C)C(=O)NC(=CC1=O)C2=O  IC50 (cell growth or viability, MTT): 0.065 µM
C[C@@H]1C[C@H](c2ccc(Br)cc2)c2c(cc3ccccn23)C(=O)O1 (racemic)  IC50 (cell growth or viability, resazurin; 72 h): 16.7 µM
O=C(CSc1nc2ccc(N=Cc3ccc(Sc4nnnn4-c4ccccc4)o3)cc2s1)N1CCOCC1  IC50 (cell growth or viability, MTT; 48 h): 21 µM
CCCCCCCCCCCC(=O)Oc1c(C)c(O)c(C(=O)/C=C/c2ccccc2)c(OC)c1C  IC50 (cell growth or viability, SRB; 72 h): > 50 µM
CC(=O)Nc1nc(C)c(-c2csc(Nc3ccccc3)n2)s1  IC50 (cell growth or viability, MTT; 72 h): 15.7 µM
CC(=O)O[C@@]12CO[C@@H]1C[C@H](O)[C@@]1(C)C(=O)[C@H](O)C3=C(C)[C@@H](OC(=O)[C@H](O)[C@@H](NC(=O)OC(C)(C)C)c4ccccc4)C[C@@](O)([C@@H](OC(=O)c4ccccc4)[C@H]21)C3(C)C  IC50 (cell growth or viability, ATP luminescence; 72 h): 0.0022 µM
